Experimental data taken from ChEMBL document CHEMBL4325822, “Discovery of a tetrazolyl β-carboline with in vitro and in vivo osteoprotective activity under estrogen-deficient conditions” (Medchemcomm, 2018).
pEC50: −log10 of the molar value.

Experiments:
[1] = Induction of osteoblast differentiation in Sprague-Dawley rat calvarial osteoblasts assessed as alkaline phosphatase activity after 48 hrs using PNPP as substrate by spectrophotometric method; format: functional, cell-based; conditions: Rattus norvegicus, Sprague-Dawley, Calvarial osteoblast, 48 h; read-out: EC50
In short: (§1)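 Calvarial osteoblasts at 2 × 10³ cells/well. Treated 48 h with varied concentrations in differentiation medium (5% charcoal-treated FBS, 10 mM β-glycerophosphate, 50 µg·mL⁻¹ ascorbic acid). Total ALP read with PNPP substrate at 405 nm. Cell-free wells check for compound interference with substrate or absorbance.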

[2] = Induction of osteoblast differentiation in Sprague-Dawley rat calvarial osteoblasts assessed as alkaline phosphatase activity at 1 nM after 48 hrs using PNPP as substrate by spectrophotometric method relative to control; format: functional; in short: as §1
[3] = Induction of osteoblast differentiation in Sprague-Dawley rat calvarial osteoblasts assessed as alkaline phosphatase activity at 10 pM after 48 hrs using PNPP as substrate by spectrophotometric method relative to control; format: functional; in short: as §1

pEC50 [1] | SMILES | Emax at 0.001 µM [2] [%] | Emax at 10 pM [3] [%]
6.26 | COC(=O)c1cc2c([nH]c3ccccc32)c(C=O)n1 | 24 | –
6.28 | COC(=O)c1cc2c([nH]c3ccccc32)c(C(c2nnnn2C2CCCCC2)N2CCN(C)CC2)n1 (centres undefined) | – | 30
